Positions of bridges follow the written chain, without caps; N, C: chain ends. Non-standard residues stand in square brackets, D forms with d. Residues, ends and D or L forms follow the SMILES beside them. Dip = N[C@H](C(=O)O)C(c1ccccc1)c1ccccc1; 2Nal = N[C@@H](Cc1ccc2ccccc2c1)C(=O)O; 3Pal = N[C@@H](Cc1cccnc1)C(=O)O
Tests used:
[1] = target: Somatostatin receptor type 4 (Homo sapiens, UniProt P31391); test: Binding affinity towards cloned human somatostatin 4 (hsst) receptor
[2] = target: Somatostatin receptor type 1 (Homo sapiens, UniProt P30872); test: Binding affinity towards cloned human somatostatin 1 (hsst) receptor
Outline: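 Membranes from CHO-K1 cells stably transfected with the human receptor subtype (calcium phosphate transfection, G418 selection), homogenised and washed in Tris-HCl. Separated by filtration on PEI-soaked GF/C filters; nonspecific binding with 1.0 µM SRIF.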

Chain of Somatostatin receptor type 1 (P30872 whole entry): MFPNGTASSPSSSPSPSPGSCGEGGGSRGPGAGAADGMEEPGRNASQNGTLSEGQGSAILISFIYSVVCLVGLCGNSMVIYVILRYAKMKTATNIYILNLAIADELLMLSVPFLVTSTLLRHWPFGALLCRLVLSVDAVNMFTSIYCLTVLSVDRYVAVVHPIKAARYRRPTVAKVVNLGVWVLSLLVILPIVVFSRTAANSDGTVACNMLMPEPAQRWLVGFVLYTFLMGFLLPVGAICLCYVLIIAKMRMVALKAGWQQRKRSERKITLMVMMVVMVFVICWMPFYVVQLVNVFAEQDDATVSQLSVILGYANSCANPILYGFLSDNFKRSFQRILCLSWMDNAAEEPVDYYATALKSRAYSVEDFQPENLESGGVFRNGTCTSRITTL
Chain of Somatostatin receptor type 4 (P31391 whole entry): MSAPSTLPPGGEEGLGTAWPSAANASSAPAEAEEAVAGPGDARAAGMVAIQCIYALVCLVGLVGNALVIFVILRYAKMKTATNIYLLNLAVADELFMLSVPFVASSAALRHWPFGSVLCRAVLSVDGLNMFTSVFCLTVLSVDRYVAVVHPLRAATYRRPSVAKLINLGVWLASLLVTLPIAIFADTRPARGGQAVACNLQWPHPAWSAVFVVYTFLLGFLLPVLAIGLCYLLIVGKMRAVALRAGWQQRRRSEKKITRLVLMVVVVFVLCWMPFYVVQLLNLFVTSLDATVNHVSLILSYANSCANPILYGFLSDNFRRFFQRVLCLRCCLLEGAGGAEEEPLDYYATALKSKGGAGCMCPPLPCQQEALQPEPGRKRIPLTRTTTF

Compound	IC50 [1] [nM]	IC50 [2] [nM]
CC(C)[C@@H]1NC(=O)[C@H](CCCCN)NC(=O)[C@@H](Cc2c[nH]c3ccccc23)NC(=O)[C@H](Cc2c[nH]cn2)NC(=O)[C@H](NC(=O)[C@@H](N)C(c2ccccc2)c2ccccc2)CSSC[C@@H](C(=O)N[C@@H](Cc2ccc3ccccc3c2)C(N)=O)NC1=O [H-Dip-cyclo[DCys-His-DTrp-Lys-Val-Cys]-Nal-NH2] (H-[Dip][dC]H[dW]KVC[2Nal]-NH2; disulfide 2-7)	1000	
CC(C)[C@@H]1NC(=O)[C@H](CCCCN)NC(=O)[C@@H](Cc2c[nH]c3ccccc23)NC(=O)[C@H](Cc2cccnc2)NC(=O)[C@H](NC(=O)[C@@H](N)C(c2ccccc2)c2ccccc2)CSSC[C@@H](C(=O)N[C@H](C(N)=O)C(c2ccccc2)c2ccccc2)NC1=O [H-Dip-cyclo[DCys-Pal-DTrp-Lys-Val-Cys]-Dip-NH2] (H-[Dip][dC][3Pal][dW]KVC[Dip]-NH2; disulfide 2-7)	1000	1000
CC(C)[C@@H]1NC(=O)[C@H](CCCCN)NC(=O)[C@@H](Cc2c[nH]c3ccccc23)NC(=O)[C@H](Cc2c[nH]cn2)NC(=O)[C@H](NC(=O)[C@@H](N)C(c2ccccc2)c2ccccc2)CSSC[C@@H](C(=O)N[C@H](C(N)=O)C(c2ccccc2)c2ccccc2)NC1=O [H-Dip-cyclo[DCys-His-DTrp-Lys-Val-Cys]-Dip-NH2] (H-[Dip][dC]H[dW]KVC[Dip]-NH2; disulfide 2-7)		1000

From BindingDB's records for doi:10.1021/jm970730q (Tulane University School of Medicine, 1998)
